{"source": "PubChem BioAssay AID1229", "about": "(Sanford-Burnham Center for Chemical Genomics, 2008)", "note": "The campaign covered roughly 190,000 compounds. About 10 (0.005%) were called active.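 How the source made its calls: active means diaphorase activity raised at least twofold by the compound at 20 µM; inactive means activation factor below 2.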 Many of the other results were omitted from the sample, so actives are more common in it than they were.", "data": [{"assay": "compounds boosting diaphorase resazurin reduction – biochemical, uHTS, resorufin fluorescence, counter-screen for diaphorase-coupled primary assays, primary screen (AID 1229)", "details": "Diaphorase/resazurin coupled assay, 16 min, at 20 µM, hits give high values, 1 = vehicle wells, 0 = NADH-free wells", "procedure,_shortened": "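Assay system: bacterial diaphorase enzyme (C. kluyveri) / Input: enzyme 0.07 U/mL final / Medium: 50 mM HEPES pH 7.4 with 4.542 mM MgCl2, 0.005% Tween 20 / Doses: single compound dose of 20 µM, 1% DMSO final / Incubation: 16 min enzyme reaction, ambient temperature / Signal: fluorescence, excitation 544 nm and emission 590 nm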", "values": [{"smiles": "COc1ccc(CNC(=O)CN2CCC(n3nnc4cc(F)ccc43)CC2)cc1", "activation factor": "0.8 (inactive)"}, {"smiles": "CCOC(=O)c1c(/N=C/c2cc(C)ccc2O)sc2c1CCC2", "activation factor": "1 (inactive)"}, {"smiles": "CCN(CC)CCNC(=O)c1sc2ncn(CC(=O)Nc3ccc(C)c(Cl)c3)c(=O)c2c1C", "activation factor": "0.9 (inactive)"}, {"smiles": "Cc1ccc(C(=O)N/C(=C\\c2cccs2)C(=O)NCCc2ccccn2)cc1C", "activation factor": "0.7 (inactive)"}, {"smiles": "C/C(Cn1nnc2ccccc21)=N\\OC(=O)c1cc(F)c(F)cc1Cl", "activation factor": "0.9 (inactive)"}, {"smiles": "O=C(Nc1ccccc1Cc1ccccc1)c1ccc2c(c1)SC1=NS(=O)(=O)CCN12", "activation factor": "0.9 (inactive)"}, {"smiles": "O=C(NCc1ccccc1)C1=C[C@@H](c2ccc(C(F)(F)F)cc2)C[C@@H](OCc2ccc(CO)cc2)O1", "activation factor": "0.6 (inactive)"}, {"smiles": "Cc1cccc(-n2c(Cc3cc(=O)[nH]c(=O)[nH]3)nnc2SCC(=O)Nc2cccc(C(F)(F)F)c2)c1", "activation factor": "1 (inactive)"}, {"smiles": "Cc1cccc(-n2c(=O)c3c(C)c(C)sc3n(CC(N)=O)c2=O)c1", "activation factor": "1.1 (inactive)"}, {"smiles": "Cc1ccc(S(=O)(=O)N(CC(=O)NN=C2CCN(C)CC2)c2ccc(F)cc2)cc1", "activation factor": "0.9 (inactive)"}, {"smiles": "O=C(Nc1ccc(F)cc1)N1CCN(c2ccc(F)cc2)CC1", "activation factor": "0.9 (inactive)"}, {"smiles": "Cc1cc(C)cc(OCC(=O)NCc2cc(C)nc3ccccc23)c1", "activation factor": "1 (inactive)"}, {"smiles": "C[n+]1ccc(/C=C/c2c[nH]c3ccccc23)cc1", "activation factor": "1 (inactive)"}, {"smiles": "Cc1ccccc1CN1C[C@@H]2C[C@@H](c3ccc4nsnc4c3)N3CCC[C@@]23C1=O", "activation factor": "0.8 (inactive)"}, {"smiles": "CCCOc1ccc(NC(=O)CC2C(=O)N(C)C(=S)N2Cc2ccc3c(c2)OCO3)cc1", "note": "(stereo not drawn)", "activation factor": "0.8 (inactive)"}, {"smiles": "C=C(C)c1cccc(C(C)(C)NC(=O)NC2CCCC2)c1", "activation factor": "0.9 (inactive)"}, {"smiles": "COc1ccc(O)c(C(=O)c2cnc3c(c2)c(-c2ccc(F)cc2)c(C#N)c(=O)n3C)c1", "activation factor": "0.9 (inactive)"}, {"smiles": "CC(C)CNC(=O)/C=C/C(=O)O", "activation factor": "1 (inactive)"}, {"smiles": "O=C(CCC(=O)NNc1nc2ccccc2c2nc(-c3ccccc3)nn12)NCCCN1CCCC1=O", "activation factor": "0.8 (inactive)"}, {"smiles": "COc1cc2[nH]c(=S)n(Cc3ccc(F)cc3)c(=O)c2cc1OC", "activation factor": "0.9 (inactive)"}, {"smiles": "COc1ccc(NS(=O)(=O)c2cc(NC(=O)C3CCCCC3)ccc2N2CCOCC2)cc1", "activation factor": "1.1 (inactive)"}, {"smiles": "Cc1ccc(NC(=S)N(CCCN2CCCC2)Cc2cccn2Cc2ccc(Cl)cc2)cc1", "activation factor": "1 (inactive)"}, {"smiles": "CSc1cc(C)[nH]c(=O)n1", "activation factor": "0.9 (inactive)"}, {"smiles": "O=C1NC2(CCCCCC2)C(=O)N1CCS(=O)(=O)Oc1ccccc1", "activation factor": "1 (inactive)"}, {"smiles": "Cc1ccc(C(=O)OC(C)CN2CCOCC2)cc1", "note": "(stereo not drawn)", "activation factor": "1 (inactive)"}, {"smiles": "Cn1cnnc1Sc1ccc(CN2CCN(C3CCCC3)C(CCO)C2)o1", "note": "(stereo not drawn)", "activation factor": "1 (inactive)"}, {"smiles": "COc1cc(NC(=O)CSc2nnc3ccc(-c4ccncc4)nn23)cc(OC)c1", "activation factor": "0.8 (inactive)"}, {"smiles": "CCN(CC)CCOCCOc1ccc(Cl)c2ccccc12", "activation factor": "0.8 (inactive)"}, {"smiles": "Oc1c(Br)cccc1/C=N/Nc1c(F)c(F)c(F)c(F)c1F", "activation factor": "1 (inactive)"}, {"smiles": "Cn1c(SCC(=O)Nc2ccc(Br)cc2F)nnc1-c1ccco1", "activation factor": "0.9 (inactive)"}, {"smiles": "COc1cccc(-n2nc(C(=O)N3CCN(Cc4ccccc4)CC3)c3ccccc3c2=O)c1", "activation factor": "0.8 (inactive)"}, {"smiles": "O=C1/C(=C/c2cccs2)CCC1C1CCCC1", "note": "(stereo not drawn)", "activation factor": "0.9 (inactive)"}, {"smiles": "CCn1c(SCC(=O)Nc2ccc(C)cc2)nc2nc3c(cc2c1=O)CCCC3", "activation factor": "0.9 (inactive)"}, {"smiles": "Cc1cc(C)n(Cc2cnc(N3CCOCC3)s2)n1", "activation factor": "1 (inactive)"}, {"smiles": "O=C(c1ccc(F)cc1)n1cc(C(=S)N2CCOCC2)c2ccccc21", "activation factor": "1 (inactive)"}, {"smiles": "Cc1cc2c(C)nc(N/N=C/c3ccccc3)nc2o1", "activation factor": "0.9 (inactive)"}, {"smiles": "CCOC(=O)CSc1nc(C)cc2c1C(=O)OC2", "activation factor": "1 (inactive)"}, {"smiles": "Cc1ccc(NC(=O)OCCNC(=O)c2ccncc2)cc1", "activation factor": "1 (inactive)"}, {"smiles": "CC(C)Oc1c(Br)cc(Br)cc1/C=N/NC(N)=S", "activation factor": "1 (inactive)"}, {"smiles": "COc1ccc(/C=C/C(=O)c2ccc(NS(=O)(=O)c3ccc(C)cc3)cc2)cc1O", "activation factor": "0.7 (inactive)"}, {"smiles": "CC1CN(S(=O)(=O)c2ccc(C(=O)NN3CCN(C)CC3)cc2)CC(C)O1", "note": "(stereo not drawn)", "activation factor": "0.9 (inactive)"}, {"smiles": "Cc1ccc(NN=Nc2nc3c([nH]2)c(=O)n(C)c(=O)n3C)cc1", "activation factor": "0.6 (inactive)"}, {"smiles": "CCn1cc(-c2cc(C(=O)O)on2)c(C)n1", "activation factor": "0.9 (inactive)"}, {"smiles": "COc1ccc([N+](=O)[O-])cc1NC(=O)c1ccc(N(Cc2ccccc2C)S(C)(=O)=O)cc1", "activation factor": "0.9 (inactive)"}, {"smiles": "O=C(NC1CCCC1)C(NS(=O)(=O)c1ccc(Br)s1)c1ccccc1", "note": "(stereo not drawn)", "activation factor": "0.9 (inactive)"}, {"smiles": "COc1cccc(-n2c(=S)[nH]c3c(oc4ccccc43)c2=O)c1", "activation factor": "0.3 (inactive)"}, {"smiles": "COc1cccc(CNC(=O)c2n[nH]c3ccccc23)c1", "activation factor": "1 (inactive)"}, {"smiles": "Cc1cc(C)nc(SCC(=O)N(C)C)n1", "activation factor": "1 (inactive)"}, {"smiles": "Cc1c(C2=CCN(S(=O)(=O)c3ccc(Cl)cc3)CC2)c2ccccc2n1C", "activation factor": "0.9 (inactive)"}, {"smiles": "C=CCNCCCCOc1ccccc1", "activation factor": "1.1 (inactive)"}, {"smiles": "Cc1ccnc(NC(=O)CCC(=O)N(CC(=O)NCCc2ccccc2)Cc2cccs2)c1", "activation factor": "1 (inactive)"}, {"smiles": "C=CCn1c(COc2ccc(F)cc2)nnc1SCC(=O)Nc1cccc(S(N)(=O)=O)c1", "activation factor": "1.1 (inactive)"}, {"smiles": "O=C1NCC(=O)N(Cc2ccccc2)/C1=C/c1ccccc1", "activation factor": "1 (inactive)"}, {"smiles": "O=C1CC(=O)Nc2cc(S(=O)(=O)N3CCN(c4cccc(C(F)(F)F)c4)CC3)ccc2N1", "activation factor": "1 (inactive)"}, {"smiles": "Cc1cccc(C(=O)OCC(=O)NCC(C)C)c1O", "activation factor": "0.9 (inactive)"}, {"smiles": "Cc1ccc(/C(N)=N/OC(=O)COc2ccc(Cl)c(C)c2)cc1", "activation factor": "0.9 (inactive)"}, {"smiles": "CCCCOc1ccc(C(=O)N/C(=C/C=C/c2ccccc2)C(=O)N2CCOCC2)cc1", "activation factor": "0.8 (inactive)"}, {"smiles": "CC(C)(C)OC(=O)N/N=C/c1cn(-c2ccccc2)nc1-c1cccnc1", "activation factor": "1 (inactive)"}, {"smiles": "O=C(Nc1ccc(Cl)cn1)c1ccc2c(c1)OCCO2", "activation factor": "1 (inactive)"}, {"smiles": "O=C(NNC(=S)Nc1ccccc1)c1cccc(S(=O)(=O)N2CCOCC2)c1", "activation factor": "0.9 (inactive)"}, {"smiles": "O=C(C1=C[C@H](c2coc3ccccc3c2=O)C[C@H](OCc2ccc(CO)cc2)O1)N1CCOCC1", "activation factor": "0.8 (inactive)"}, {"smiles": "C/C(=N\\NS(=O)(=O)c1ccc(Cl)cc1)c1ccc(NC(=O)c2ccco2)cc1", "activation factor": "0.8 (inactive)"}, {"smiles": "Cc1ccc(NC2=C(Cl)C(=O)OC2OC(=O)c2ccccc2C)cc1", "note": "(stereo not drawn)", "activation factor": "0.9 (inactive)"}]}]}
